Results on eleven compounds are retold here after paper PMC6901019 (Antiviral research, 2019).

Like-named read-outs stand apart in the source and are kept apart here.

For data set [1], the system named is HIV-1. Conditions: cited from earlier work.
The target in data set [2] is HIV-1 CA CTD (Human immunodeficiency virus type 1 group M subtype B, UniProt P12493). Put plainly: HTRF-based CAI binding competition assay. Conditions: for inhibition at 50 µM: read-out: inhibition of CA CTD-CAI HTRF signal. On the technique in general: In TR-FRET formats the signal depends on donor and acceptor labels being close together.
For data set [3], the system named is Gag polyprotein processing. Put plainly: Anti-p24 western blot of infected MT-4 cell lysates. It counts as cell-based. Conditions: MT-4 cells, 3 days of HIV-1IIIB replication, anti-p24 immunoblotting. (In general: A western blot detects proteins with antibodies after separation by electrophoresis.)
Data set [4] deals with WT CA protein (Human immunodeficiency virus type 1 group M subtype B, UniProt P12493). Put plainly: In vitro CA assembly assay. It counts as biochemical, HIV-1. Conditions: 50 μM CA-WT, NaCl-dependent assembly, OD 350 nm. The procedure, abridged:
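Full-length WT CA (E. coli, pET11a) was dialysed into 50 mM sodium phosphate, pH 8.0, and mixed with test compound in 500 μl of that buffer. Assembly was started by adding 500 μl of the same buffer containing 4 M NaCl, pH 8.0. OD350 was read every 20 s for 30 min.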

In data set [5] the test system is C8166 cells. The data set can be described thus: MTT cytotoxicity assay. It counts as cell-based, Human. Conditions: 3 days. The procedure, abridged: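 C8166 T cells were maintained in RPMI 1640 with 10% FBS, penicillin and streptomycin. They were seeded at 4×10^4/well with serially diluted test compound and kept at 37°C, 5% CO2. Viability was measured by MTT after 3 days, and the 50% cytotoxic concentration was calculated.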

Data set [6] deals with CAI-biotin peptide (biotinylated capsid assembly inhibitor peptide). The data set can be described thus: BLI. On the technique in general: Biolayer interferometry detects binding as a change in optical thickness at a sensor tip.
The target of data set [7] is GST-tagged HIV-1 capsid C-terminal domain (GST-CA CTD) (HIV-1). The data set can be described thus: AlphaScreen or HTRF.

What is called EC50 is the concentration that produces a half-maximal response. For the compound `Cc1ccnc(SCc2nc3ccccc3s2)n1` [BMMP], in data set [1] (ref Urano et al., 2011), the EC50 is 20 to 50 µM.

For `Cc1ccc(NC(=O)NCCSCc2ccc(CN(C)C)o2)cc1Cl` [CAP-1], the EC50 in data set [1] (ref Tang et al. 2003) is approximately 70 µM.

Consider `CO[C@H]1[C@H](OC(=O)c2ccc(C)[nH]2)[C@H](O)[C@@H](Oc2ccc3c(O)c(NC(=O)c4c[nH]c(C(=O)Nc5c(O)c6ccc(O[C@H]7OC(C)(C)[C@@H](OC)[C@H](OC(=O)c8ccc(C)[nH]8)[C@@H]7O)c(C)c6oc5=O)c4C)c(=O)oc3c2C)OC1(C)C` [Coumermycin A1], for which the EC50 in data set [1] (ref Chen et al., 2016, Vozzolo et al. 2010) was 8 µM.

Usually inhibition stands for the drop in the measured response relative to a control, in per cent. Consider `O=c1c2ccccc2[se]n1-c1ccccc1` [Ebselen], for which the inhibition at 50 µM in data set [2] is less than 3.2%. The EC50 in data set [1] (ref Thenin-Houssier et al., 2016) was 3.37 µM.

On to `C[C@H](CCC(=O)NCC(=O)O)[C@H]1CC[C@H]2[C@@H]3CC[C@@H]4C[C@H](O)CC[C@]4(C)[C@H]3C[C@H](O)[C@]12C` [GDC, glycodeoxycholate], for which the inhibition at 50 µM in data set [2] was less than 20%. The EC50 in data set [1] (ref Lampel et al., 2015) was 3.12 µM.

`Cc1[nH]c2ccccc2c1CC(=O)N[C@@H](Cc1ccccc1)C(=O)N(C)c1ccccc1` [PF-3450074 (PF74)]: in data set [1] (ref Blair et al., 2010, Shi et al., 2011), the EC50 was 0.3 to 0.6 µM.

Turning to `C[C@H](CCC(=O)NCCS(=O)(=O)O)[C@H]1CC[C@H]2[C@@H]3[C@H](O)C[C@@H]4C[C@H](O)CC[C@]4(C)[C@H]3C[C@H](O)[C@]12C` [TA, taurocholic acid], the inhibition at 50 µM in data set [2] was less than 20%.

As a reminder, the CC50 is the concentration at which the toxic effect on the cells reaches its halfway point. Higher therefore signals better tolerance by the cells. For `Cc1cc(C=C2C(=O)C=CC2=O)cc(C)c1O` [TX-1918], the “inhibition of CA CTD-CAI HTRF signal” value in data set [2] (compound at 50 μM) is more than 70%. In addition, the “effect on CA p24 production / Gag Pr55 processing” value in data set [3] is “significant reductions in proteolyzed CA p24 with increasing concentrations”. The “effect on in vitro CA assembly” value in data set [4] is “inhibited CA assembly in vitro”. For the same compound, the CC50 in data set [5] amounted to 20.8 µM.

For the compound `CC(=O)Nc1cccc(-n2c(=O)n(C3CC3)c(=O)c3c(Nc4ccc(I)cc4F)n(C)c(=O)c(C)c32)c1` [trametinib], the inhibition at 50 µM in data set [2] was less than 3.2%.

By Kd is commonly meant the constant that tells how readily two partners part at equilibrium. Lower therefore signals tighter binding. What is called koff is the rate constant with which the complex falls apart. A higher koff goes with a short-lived complex. In data set [6], “GST-tagged HIV-1 capsid C-terminal domain (GST-CA CTD) (domain or fragment)” registered a Kd of 0.007 µM and a koff of 0.000152 s⁻¹.

The term IC50 denotes the midpoint of a concentration-inhibition curve. Low readings indicate greater potency in that assay, high ones weaker potency in that assay. In data set [7], “untagged CAI peptide (capsid assembly inhibitor)” had an IC50 of 6.5 µM.
